Experimental data: ChEMBL document CHEMBL3045617, “Synthesis and antiviral activities of cyanoacrylate derivatives containing an alpha-aminophosphonate moiety” (J Agric Food Chem, 2008)
Values after ≈ are worked out from the molar mass of the structure shown.

Experiments:
Tobacco mosaic virus [1] = experiment: Antiviral activity against Tobacco mosaic virus (TMV) pre-treated with 500 ug/mL compound for 30 min followed by inoculation on left side of Nicotiana tabacum leaves assessed as virus inactivation effect measured 3 to 4 days post viral infection; type: functional
Procedure, shortened: (§1)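 Purified TMV is mixed with an equal volume of compound solution for 30 min. The mixture is rub-inoculated on the left half of N. tabacum leaves, and a solvent–virus mixture on the right half serves as control. Local lesions are recorded 3-4 days after inoculation. Inhibition % = (control − treated average lesions)/control × 100. Three repetitions. EC50 is derived from tests at several concentrations.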

Tobacco mosaic virus [2] = experiment: Antiviral activity against Tobacco mosaic virus (TMV) inoculated on 500 ug/mL compound smeared Nicotiana tabacum leaves assessed as protective effect against viral infection measured 3 to 4 days post viral infection; type: functional
Procedure, shortened: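 Half-leaf assay on same-age N. tabacum leaves. The compound solution is applied to the left half and solvent to the right half as control. After 12 h, leaves dusted with silicon carbide are brush-inoculated with purified TMV (6 × 10^-3 mg/mL) and then rinsed with water. Local lesions are counted 3-4 days later. Inhibition % = (control lesions − treated lesions)/control lesions × 100. Three repetitions.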

Tobacco mosaic virus [3] = experiment: Antiviral activity against Tobacco mosaic virus (TMV) inoculated on whole Nicotiana tabacum leaves followed by smearing with 500 ug/mL compound solution on left side of leaves assessed as viral infection curative effect measured 3 to 4 days post viral infection; type: functional
Procedure, shortened: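 Whole same-age N. tabacum leaves are brush-inoculated with purified TMV (6 × 10^-3 mg/mL), washed with water and dried. The compound solution is then applied to the left half and solvent to the right half as control. Local lesions are counted 3-4 days after inoculation. Inhibition % is calculated from average lesion counts, control versus treated. Three repetitions.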

Tobacco mosaic virus [4] = experiment: Antiviral activity against Tobacco mosaic virus (TMV) pre-treated with 30.7 ug/mL compound for 30 min followed by inoculation on left side of Nicotiana tabacum leaves assessed as virus inactivation effect measured 3 to 4 days post viral infection; type: functional; procedure, shortened: as §1
Tobacco mosaic virus [5] = experiment: Antiviral activity against Tobacco mosaic virus (TMV) pre-treated with 250 ug/mL compound for 30 min followed by inoculation on left side of Nicotiana tabacum leaves assessed as virus inactivation effect measured 3 to 4 days post viral infection; type: functional; procedure, shortened: as §1
Tobacco mosaic virus [6] = experiment: Antiviral activity against Tobacco mosaic virus (TMV) pre-treated with 125 ug/mL compound for 30 min followed by inoculation on left side of Nicotiana tabacum leaves assessed as virus inactivation effect measured 3 to 4 days post viral infection; type: functional; procedure, shortened: as §1
Tobacco mosaic virus [7] = experiment: Antiviral activity against Tobacco mosaic virus (TMV) pre-treated with compound for 30 min followed by inoculation on left side of Nicotiana tabacum leaves assessed as virus inactivation effect measured 3 to 4 days post viral infection; type: functional, organism-based; procedure, shortened: as §1
Tobacco mosaic virus [8] = experiment: Antiviral activity against Tobacco mosaic virus (TMV) pre-treated with 62.5 ug/mL compound for 30 min followed by inoculation on left side of Nicotiana tabacum leaves assessed as virus inactivation effect measured 3 to 4 days post viral infection; type: functional; procedure, shortened: as §1

| Structure (SMILES) | Activity (Tobacco mosaic virus [1]) | Activity (Tobacco mosaic virus [2]) | Activity (Tobacco mosaic virus [3]) | Activity (Tobacco mosaic virus [4]) | Activity (Tobacco mosaic virus [5]) | Activity (Tobacco mosaic virus [6]) | EC50 (Tobacco mosaic virus [7]) | Activity (Tobacco mosaic virus [8]) |
| --- | --- | --- | --- | --- | --- | --- | --- | --- |
| COC(=O)/C(C#N)=C(\NC(c1ccccc1)P(=O)(OC(C)C)OC(C)C)SC (stereo not given) | 45.7% | 40.8% | 43.3% |  |  |  |  |  |
| CCCOP(=O)(OCCC)C(N/C(SC)=C(/C#N)C(=O)OCC)c1ccccc1 (stereo not given) | 71% | 41.6% | 50.5% | 20.9% | 50.1% | 47.9% | 159 µg/mL (≈ 361 µM) | 33.1% |
| CCOCCOC(=O)/C(C#N)=C(\NC(c1ccccc1F)P(=O)(OCC)OCC)SC (stereo not given) | 70% | 48.3% | 52.7% | 20.8% | 48.8% | 44.2% | 167 µg/mL (≈ 353 µM) | 34.4% |
| CCOC(=O)/C(C#N)=C(\NC(c1ccccc1)P(=O)(OC(C)C)OC(C)C)SC (stereo not given) | 37.8% | 37.6% | 42.8% |  |  |  |  |  |
| CCOP(=O)(OCC)C(N/C(SC)=C(/C#N)C(N)=O)c1ccccc1 (stereo not given) | 60.8% | 55.6% | 54.4% |  |  |  |  |  |
| CCOP(=O)(OCC)C(N/C(SC)=C(/C#N)C(=O)OC)c1ccccc1 (stereo not given) | 64.1% | 29.6% | 56.7% |  |  |  |  |  |
| CCCOP(=O)(OCCC)C(N/C(SC)=C(/C#N)C(=O)OCCOCC)c1ccccc1 (stereo not given) | 51.5% | 43.1% | 43.2% |  |  |  |  |  |
| CCCOP(=O)(OCCC)C(N/C(SC)=C(/C#N)C(=O)NCc1ccccc1)c1ccccc1 (stereo not given) | 50% | 42.4% | 53.8% |  |  |  |  |  |
| CS/C(NC(c1ccccc1)P(=O)(OC(C)C)OC(C)C)=C(\C#N)C(N)=O (stereo not given) | 5.7% | 54.4% | 28.8% |  |  |  |  |  |
| CCOCCOC(=O)/C(C#N)=C(\NC(c1ccccc1)P(=O)(OC(C)C)OC(C)C)SC (stereo not given) | 55.9% | 38.4% | 35.1% |  |  |  |  |  |
| CCCCOP(=O)(OCCCC)C(N/C(SC)=C(/C#N)C(=O)OCC)c1ccccc1 (stereo not given) | 84% | 56.5% | 55.8% | 42.6% | 65.7% | 51.6% | 62.6 µg/mL (≈ 134 µM) | 48.5% |
| CCCCOP(=O)(OCCCC)C(N/C(SC)=C(/C#N)C(=O)OC)c1ccccc1 (stereo not given) | 92.8% | 55.9% | 60.2% | 37.6% | 70.2% | 66.9% | 55.5 µg/mL (≈ 122 µM) | 53.7% |
| CS/C(NC(c1ccccc1)P(=O)(OC(C)C)OC(C)C)=C(\C#N)C(=O)NCc1ccccc1 (stereo not given) | 51.5% | 39% | 52.9% |  |  |  |  |  |
| CCOC(=O)/C(C#N)=C(\NC(c1ccccc1F)P(=O)(OCC)OCC)SC (stereo not given) | 74.1% | 48.3% | 50.7% | 30.7% | 64.1% | 50.1% | 118 µg/mL (≈ 275 µM) | 39.1% |
| CCOP(=O)(OCC)C(N/C(SC)=C(/C#N)C(=O)NCc1ccccc1)c1ccccc1F (stereo not given) | 73.4% | 47.7% | 49.9% | 29% | 58.9% | 48.9% | 128 µg/mL (≈ 260 µM) | 41.2% |
| CCOP(=O)(OCC)C(N/C(SC)=C(/C#N)C(=O)OC)c1ccccc1F (stereo not given) | 92.1% | 44% | 58.4% | 40.8% | 69.7% | 60.6% | 55.3 µg/mL (≈ 133 µM) | 52.5% |
| CCCCOP(=O)(OCCCC)C(N/C(SC)=C(/C#N)C(=O)OCCOCC)c1ccccc1 (stereo not given) | 80.6% | 44.4% | 51.8% | 27.8% | 62% | 53.8% | 87.9 µg/mL (≈ 171 µM) | 42.8% |
| CCCOP(=O)(OCCC)C(N/C(SC)=C(/C#N)C(=O)OC)c1ccccc1 (stereo not given) | 47.1% | 44.4% | 37.7% |  |  |  |  |  |
| CCOP(=O)(OCC)C(N/C(SC)=C(/C#N)C(=O)NCc1ccccc1)c1ccccc1 (stereo not given) | 51.9% | 55.1% | 55% |  |  |  |  |  |
| CNCC(=O)N[C@@H](CO)C(=O)N[C@H]1[C@H](O)[C@@H](O)[C@H](n2ccc(N)nc2=O)O[C@@H]1C(N)=O [NINGNANMYCIN] | 99.5% | 59.9% | 55.8% | 42.1% | 80% | 70% | 50.9 µg/mL (≈ 115 µM) | 60.1% |
| CCCCOP(=O)(OCCCC)C(N/C(SC)=C(/C#N)C(N)=O)c1ccccc1 (stereo not given) | 9.6% | 40.2% | 25.4% |  |  |  |  |  |
| CCOP(=O)(OCC)C(N/C(SC)=C(/C#N)C(N)=O)c1ccccc1F (stereo not given) | 70.7% | 42.8% | 25.4% | 26.9% | 49% | 46.2% | 151 µg/mL (≈ 376 µM) | 35.8% |
| CCCCOP(=O)(OCCCC)C(N/C(SC)=C(/C#N)C(=O)NCc1ccccc1)c1ccccc1 (stereo not given) | 11% | 45% | 28.4% |  |  |  |  |  |
| CCOCCOC(=O)/C(C#N)=C(\NC(c1ccccc1)P(=O)(OCC)OCC)SC (stereo not given) | 46.8% | 41.2% | 55.2% |  |  |  |  |  |
| CCCOP(=O)(OCCC)C(N/C(SC)=C(/C#N)C(N)=O)c1ccccc1 (stereo not given) | 63% | 45.8% | 53.9% |  |  |  |  |  |
